Bioassay records as filed in PubChem BioAssay.
Most compounds without a hit are left out; they make up all but 3.6% or so of the library.
Phagocytosis inh = inhibitors of macrophage phagocytosis, primary screen, imaging, J774A.1 cells, IgG beads; 110,000 compounds, 0.07% hits; J774A.1 macrophage IgG-bead phagocytosis; AID 1029, 2008; inhibition, % at 5 µM;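 active = inhibition above the mean of the plate negative controls plus 5 SD, cut at about 13% in these data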;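 note: phagocytic index as fraction of beads internalized from green versus red external bead signal; plate controls were DMSO negative control for no effect and cytochalasin-D positive control for full effect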
BB579 growth dn = growth inhibitors of yeast BB579 in restrictive medium, primary screen, yeast lifespan-shortening project, S. cerevisiae | OD615, 48 h | inhibition, % at 10 µM | 140,000 compounds, 0.51% hits | AID 804, 2007;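 active = inhibition above a set limit, 3 SD over the mean compound inhibition, cut at about 44% in these data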
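Assay system – yeast BB579 (DeaD) · Dosing – single compound dose of 10 µM, 0.25% DMSO final · Detection – OD615 turbidity measurement · Buffer or medium – CSMM-D restrictive synthetic medium containing dextrose (glucose) · Benchmarks – positive control amphotericin B 10 µg/mL · Incubation – 48 h exposure, 30 °C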
Measles CPE = compounds protecting cells from measles virus cytopathic effect, primary screen, measles RdRp inhibitor project, single point, MLSMR library, absorbance; AID 841, 2007; protection (pct of control), % at 4 µM; 140,000 compounds, 1.5% hits; Measles virus-infected cells, CPE protection; in the data active = protection mostly above about 24%, no sharp cut-off; inactive = mostly below about 26%
Yeast lifespan up = compounds extending yeast replicative lifespan, primary screen, S. cerevisiae, OD615; S. cerevisiae growth with nicotinamide; deaD strain in restrictive glucose medium; 130,000 compounds, 0.68% hits; inhibition of the nicotinamide effect, % at 10 µM;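 active = inhibition above a set limit, placed 3 SD over the median of all compounds, cut at about 26% in these data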;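 note: 0% = nicotinamide-treated wells and 100% = cells grown without nicotinamide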
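assay system = DeaD-strain S. cerevisiae | buffer or medium = restrictive glucose medium | reagent = 1.5 mM nicotinamide | compound = 10 µM single point, 0.25% DMSO | incubation = 48 h compound exposure at 30 °C, humidified | signal = OD615 measurement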
RAM inhibit = inhibitors of the yeast RAM network, primary screen, dse1pr::URA3 reporter, 5-FOA selection. 190,000 compounds, 1.8% hits. AID 868, 2007. S. cerevisiae dse1pr::URA3 reporter, 5-FOA growth OD615, 2 d; analog-sensitive cbk1-as2 kinase mutant strain. inhibition, % at 50 µM;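 active = inhibition above a set limit, 3 SD over mean compound inhibition, cut at about 8.4% in these data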;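 note: 0% = DMSO-only wells with no growth and 100% = 10 µM 1-NA-PP1 full growth; inhibition rescues growth on 5-FOA so higher OD means more RAM inhibition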
RAM efflux-def = 5-FOA growth of efflux-deficient control yeast, dose response, counter-screen for RAM network inhibitor project, S. cerevisiae, OD615; shares compounds with RAM inhibit; S. cerevisiae efflux-deficient reporter strain, 5-FOA growth OD615, 2 days; max inhibition, %; 1,200 tested, under 10 active; call rule not given here;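 note: plate controls were vehicle for no effect and reference inhibitor for full effect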
* marks the source's active call; other numbers are inactive results; . = no result shown.

SMILES | Phagocytosis inh | BB579 growth dn | Measles CPE | Yeast lifespan up | RAM inhibit | RAM efflux-def
CC(CO)Nc1nc(SCc2ccccc2)nc2sc3c(c12)CCC3 (stereo not given) | . | -32.3 | 13.5 | -29.7 | 0.8 | .
Cc1ccc(S(=O)(=O)N2CCC(C(=O)NNC(=O)c3ccncc3)CC2)cc1 | . | . | . | . | 2.7 | .
COc1ccc(C(Cl)=C(c2ccc(OC)cc2)c2ccc(OC)cc2)cc1 | . | -37.5 | 2.1 | 9.6 | 13.2* | 5.7
COc1cc(SC)ccc1C(=O)OC(C)C(=O)NC1CCCC1 (stereo not given) | . | . | . | . | -1.0 | .
CCCNS(=O)(=O)c1ccc(CCC(=O)Nc2cc(Cl)ccc2Oc2ccccc2)cc1 | . | -30.5 | 1.6 | . | 11.6* | 5.2
Nc1c(S(=O)(=O)c2cccs2)c2nc3ccccc3nc2n1CCc1ccccc1 | 0.1 | -25.2 | . | -17.5 | 4.4 | .
Cc1cccc(CSCCNC(=O)c2ccc(N(C)S(=O)(=O)c3ccccc3)cc2)c1 | -3.3 | -46.9 | 12.3 | 3.5 | 17.6* | 4.9
COc1ccc(C(=O)NC(=S)Nc2ccc3oc(=O)ccc3c2)cc1OC | -4.6 | -20.6 | 3.1 | -3.4 | 4.2 | .
Cc1ccccc1OCCNc1cc(N2CCCCC2)ccc1[N+](=O)[O-] | . | -29.7 | 9.4 | 2.0 | 14.2* | 4.6
c1ccc2c(Nc3ccc4c(c3)OCCO4)c3c(nc2c1)CCCC3 | . | . | . | . | 2.0 | .
COc1cccc(/C=C2\SC(=S)N(C(Cc3ccccc3)C(=O)O)C2=O)c1 (stereo not given) | . | . | . | . | 12.2* | 0.6
O=S(=O)(Nc1ccc(N=Nc2ccc(O)c3ccccc23)cc1)c1ccccc1 | -6.1 | -41.5 | 4.5 | 2.4 | 13.5* | 2.7
CCOc1ccccc1NC(=O)COC(=O)Cc1ccc(-c2ccccc2)cc1 | 4.6 | -11.4 | 3.0 | 1.9 | 2.6 | .
C=CCNC(=O)/C(C#N)=C/c1ccc(OS(=O)(=O)c2ccc(C)cc2)c(OC)c1 | -1.8 | -25.5 | 8.9 | 23.8 | 15.4* | 1.6
O=C(CCSCc1ccc(Cl)cc1)NC1CCCC1 | -6.5 | -49.5 | 15.1 | 3.8 | -0.3 | .
COc1ccc(-c2nc3c4c(ncn3n2)-c2ccccc2CC42CCCC2)cc1 | -7.5 | -24.3 | 0.8 | 4.9 | 6.4 | .
CCOC(=O)CSC1=NC(=O)/C(=C\c2ccc(Cl)cc2)S1 | -0.9 | 2.8 | 2.7 | -2.8 | -0.3 | .
CCOC(=O)C(=Cc1ccc(OCc2ccc([N+](=O)[O-])cc2)c(OC)c1)C(=O)OCC | -0.5 | -46.1 | 3.3 | -3.6 | 15.7* | 3.0
Cc1ccc(-n2c(C)cc(C=C(C#N)C#N)c2C)cc1 | 2.3 | -20.4 | . | -4.0 | 2.7 | .
CCCOc1ccc(/C=C2\SC(=S)N(CC3CCCO3)C2=O)cc1 (stereo not given) | -1.6 | -16.1 | 22.6 | 4.5 | 16.6* | 6.8
COc1cc(NC(=O)COC(=O)Cc2ccc(-c3ccccc3)cc2)cc(OC)c1 | 1.5 | -28.5 | 12.8 | -3.4 | 16.8* | 3.7
Brc1ccc(CSc2nnc(Cc3c[nH]c4ccccc34)o2)cc1 | -1.8 | -29.5 | 13.3 | -7.8 | 12.9* | 2.2
COc1cc(CNn2c(C)n[nH]c2=S)cc(Cl)c1OCc1ccc(F)cc1 | 0.3 | -45.6 | 5.3 | 4.6 | 12.4* | 1.0
c1ccc(-c2nnc(SCc3nnc(-c4cccs4)o3)o2)cc1 | 0.0 | -66.7 | 22.0 | -15.6 | 0.1 | .
CCOCCOC(=O)C(C)Oc1ccc(Oc2nc(Cl)ccc2Cl)cc1 (stereo not given) | . | . | . | . | 13.2* | 2.3
CCOc1ccc(NC(=O)Cn2nnc(-c3ccccc3F)n2)cc1 | -0.7 | -13.9 | 14.0 | -17.4 | 3.4 | .
COc1ccccc1N(CC(O)Cn1c2ccccc2c2ccccc21)S(=O)(=O)c1ccccc1 (stereo not given) | -1.2 | -26.1 | 6.9 | 0.7 | 6.5 | .
O=C(Nc1nnc(SCc2cccc3ccccc23)s1)C1COc2ccccc2O1 (stereo not given) | -8.2 | -45.3 | 28.1 | 3.8 | 5.1 | .
CCOC(=O)c1ccc(NC(=S)N(CCCN2CCN(CC)CC2)Cc2cccs2)cc1 | . | . | . | . | 2.7 | .
COc1cc(/C=C(\C#N)c2ccccn2)ccc1OCc1ccc(Cl)cc1 | -3.5 | -18.4 | 5.6 | 2.6 | 11.7* | 2.6
